We go through nine compounds from article PMC3180826 (ACS chemical neuroscience, 2010).

The IC50 is the concentration needed to halve the response being measured. As a reminder, the EC50 is the concentration needed to bring the measured effect to its halfway point. What is called solubility is the dissolved amount per volume that the medium holds. A low value points to a poorly soluble substance. By Kp is commonly meant the ratio of the level in a tissue or fluid to that in plasma or blood.

One data set has as its target T1, rM1 Y381A (Rattus norvegicus, UniProt P08482, Y381A).
T1 sequence (P08482 1-460 Y381A): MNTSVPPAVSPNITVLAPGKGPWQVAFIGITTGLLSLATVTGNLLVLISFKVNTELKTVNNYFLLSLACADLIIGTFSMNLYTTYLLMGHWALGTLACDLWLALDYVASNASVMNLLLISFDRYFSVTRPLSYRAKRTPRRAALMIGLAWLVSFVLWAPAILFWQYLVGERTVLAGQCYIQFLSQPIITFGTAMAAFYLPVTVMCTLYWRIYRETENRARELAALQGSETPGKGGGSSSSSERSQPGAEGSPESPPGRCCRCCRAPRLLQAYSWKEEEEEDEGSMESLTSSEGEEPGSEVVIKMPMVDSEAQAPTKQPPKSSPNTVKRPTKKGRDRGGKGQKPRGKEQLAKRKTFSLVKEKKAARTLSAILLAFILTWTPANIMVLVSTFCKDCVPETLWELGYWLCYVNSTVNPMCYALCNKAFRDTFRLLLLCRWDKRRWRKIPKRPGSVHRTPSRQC
The experiment in a line: Calcium mobilization in rM1 Y381A. The class given is cell-based. The note with it: for potency at M1 Y381A compared with WT M1: M1Y381A CHO cells vs WT M1 CHO cells. (Calcium flux is commonly read through the fluorescence of an indicator in the cells.)

Another data set addresses T2, M2 (Homo sapiens, UniProt P08172).
T2 sequence (P08172 1-466): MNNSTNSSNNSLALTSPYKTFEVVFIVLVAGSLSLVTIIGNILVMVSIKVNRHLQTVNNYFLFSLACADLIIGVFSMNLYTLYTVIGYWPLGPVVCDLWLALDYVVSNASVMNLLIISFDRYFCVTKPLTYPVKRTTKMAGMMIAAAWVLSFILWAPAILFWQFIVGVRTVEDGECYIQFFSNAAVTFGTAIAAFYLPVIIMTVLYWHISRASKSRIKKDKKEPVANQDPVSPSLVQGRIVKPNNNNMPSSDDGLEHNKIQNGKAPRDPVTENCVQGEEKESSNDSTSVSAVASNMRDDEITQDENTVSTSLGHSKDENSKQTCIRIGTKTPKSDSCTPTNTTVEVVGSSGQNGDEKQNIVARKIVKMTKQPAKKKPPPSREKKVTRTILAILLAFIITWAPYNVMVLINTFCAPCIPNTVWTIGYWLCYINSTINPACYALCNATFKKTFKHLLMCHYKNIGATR
Nature of the data set: Antagonism of EC80 ACh response, calcium mobilization, M2. Format: cell-based. The note with it: read-out: M2 antagonism IC50; attenuation of EC80 ACh response.

Another data set deals with T3, M5 (Homo sapiens, UniProt P08912).
T3 sequence (P08912 1-532): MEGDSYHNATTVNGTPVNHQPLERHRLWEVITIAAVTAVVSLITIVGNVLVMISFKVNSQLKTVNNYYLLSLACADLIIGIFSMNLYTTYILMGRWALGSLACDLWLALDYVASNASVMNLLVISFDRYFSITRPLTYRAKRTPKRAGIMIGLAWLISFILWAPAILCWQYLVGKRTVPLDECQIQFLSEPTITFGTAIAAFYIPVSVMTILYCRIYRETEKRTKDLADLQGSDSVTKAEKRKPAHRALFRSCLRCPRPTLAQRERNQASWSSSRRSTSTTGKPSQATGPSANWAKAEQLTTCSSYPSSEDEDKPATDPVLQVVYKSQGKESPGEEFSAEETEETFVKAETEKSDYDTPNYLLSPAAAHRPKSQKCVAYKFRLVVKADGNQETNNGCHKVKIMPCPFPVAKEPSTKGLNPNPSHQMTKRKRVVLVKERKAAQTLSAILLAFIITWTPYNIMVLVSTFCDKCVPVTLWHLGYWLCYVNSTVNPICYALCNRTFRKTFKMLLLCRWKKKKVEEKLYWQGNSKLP
The experiment in a line: Antagonism of EC80 ACh response, calcium mobilization, M5. The class given is cell-based. The following applies: read-out: M5 antagonism IC50; attenuation of EC80 ACh response.

The next data set deals with T4, hM2 (Homo sapiens, UniProt P08172).
T4 sequence (P08172 1-466): T2 sequence (P08172 1-466)
The experiment in a line: Calcium mobilization assay, agonist mode, M2. The class given is cell-based. The note with it: up to 30 μM. In short, it runs like this: (§1)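 CHO-K1 cells stably expressing hM2/Gqi5 or rM4/Gqi5 (6 × 10^4 cells/well), or hM3 or hM5 (5 × 10^4 cells/well), were cultured overnight at 37 °C in 5% CO2. Cells were loaded with 2 μM Fluo-4 AM for 1 h at 37 °C in HBSS with 20 mM HEPES and 2.5 mM probenecid, pH 7.4. Eight-point test compound concentration series were added at 19 s of a 130 s read. Calcium flux was read as fluorescence fold over basal.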

A further data set addresses T5, rM4 (Rattus norvegicus, UniProt P08485).
T5 sequence (P08485 1-478): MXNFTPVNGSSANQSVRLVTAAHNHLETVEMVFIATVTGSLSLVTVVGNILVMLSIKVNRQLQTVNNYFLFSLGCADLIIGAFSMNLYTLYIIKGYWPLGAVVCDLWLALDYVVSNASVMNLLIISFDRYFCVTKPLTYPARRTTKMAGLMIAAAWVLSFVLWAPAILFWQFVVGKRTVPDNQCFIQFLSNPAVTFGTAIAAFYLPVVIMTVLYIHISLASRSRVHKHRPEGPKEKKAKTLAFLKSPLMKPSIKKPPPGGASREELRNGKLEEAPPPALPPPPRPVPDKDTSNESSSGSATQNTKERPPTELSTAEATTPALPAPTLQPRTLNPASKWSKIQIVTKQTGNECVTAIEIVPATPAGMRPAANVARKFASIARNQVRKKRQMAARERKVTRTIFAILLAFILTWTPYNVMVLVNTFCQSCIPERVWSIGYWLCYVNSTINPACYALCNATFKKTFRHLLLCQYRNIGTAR
The experiment in a line: Calcium mobilization assay, agonist mode, M4. Format: cell-based. The following applies: up to 30 μM. Put shortly: as §1

The target of a further data set is T6, M1 (Rattus norvegicus, UniProt P08482).
T6 sequence (P08482 1-460): T1 sequence (P08482 1-460 Y381A) with A381Y
Nature of the data set: HTS confirmation concentration-response in M1-CHO cells. The class given is cell-based. The note with it: for sensitivity to block by atropine: concentration series in the presence of atropine; for EC50: read-out: M1 EC50, from the DPI DMSO stock.

A further data set addresses T7, rM1 receptor (Rattus norvegicus, UniProt P08482).
T7 sequence (P08482 1-460): T1 sequence (P08482 1-460 Y381A) with A381Y
Nature of the data set: Calcium mobilization assay, CHO-K1 cells stably expressing rM1. The class given is cell-based. The note with it: for EC50: read-out: M1 EC50; for M1 potency and efficacy (SAR statement): substitution around the benzyl ring.

A further data set deals with hM3 (Homo sapiens, UniProt P20309). The experiment in a line: Calcium mobilization assay, agonist mode, M3. The class given is cell-based. The note with it: up to 30 μM. Put shortly: as §1
Chain of hM3 (P20309 whole entry): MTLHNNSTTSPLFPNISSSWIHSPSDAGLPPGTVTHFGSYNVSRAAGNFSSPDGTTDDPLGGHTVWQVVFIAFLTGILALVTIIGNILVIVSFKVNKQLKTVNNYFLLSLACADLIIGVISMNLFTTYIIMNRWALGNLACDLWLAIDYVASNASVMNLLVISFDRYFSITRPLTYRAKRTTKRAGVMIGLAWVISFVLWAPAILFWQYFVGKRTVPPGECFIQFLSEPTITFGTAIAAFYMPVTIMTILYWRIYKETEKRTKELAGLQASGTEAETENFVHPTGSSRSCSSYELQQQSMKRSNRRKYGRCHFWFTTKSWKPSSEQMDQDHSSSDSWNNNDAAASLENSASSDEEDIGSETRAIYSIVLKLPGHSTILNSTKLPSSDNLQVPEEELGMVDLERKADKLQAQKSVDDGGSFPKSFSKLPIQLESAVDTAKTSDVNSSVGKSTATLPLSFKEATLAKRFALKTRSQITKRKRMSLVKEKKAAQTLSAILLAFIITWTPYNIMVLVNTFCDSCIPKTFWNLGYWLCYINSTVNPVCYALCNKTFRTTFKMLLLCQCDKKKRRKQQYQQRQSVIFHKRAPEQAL
A further data set has as its target T8, hM5 (Homo sapiens, UniProt P08912).
T8 sequence (P08912 1-532): T3 sequence (P08912 1-532)
Nature of the data set: Calcium mobilization assay, agonist mode, M5. The following applies: up to 30 μM. The class given is cell-based. Put shortly: as §1

The next data set in a line: Aqueous solubility. Format: physicochemical. The note with it: water.
Data set [1] can be described thus: Plasma-brain exposure profile PK study. The note with it: rat. Format: in vivo. Put shortly:
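Test compound was dissolved in sterile water at 5 mg/mL and dosed at 10 mg/kg ip in male Sprague–Dawley rats (225–250 g). Plasma and brain were collected at 0.5, 1, 2, 4 and 8 h, with three rats per time point. Brains were homogenized 1:3 in PBS, and samples were extracted by acetonitrile/0.1% formic acid precipitation with internal standard. Quantification was by LC-MS/MS SRM (10–2000 ng/mL calibration), with noncompartmental analysis.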

The test system of data set [2] is scopolamine-induced deficits in contextual fear conditioning. Nature of the data set: Contextual fear conditioning, scopolamine-induced deficit. Format: in vivo. The note with it: rat; for effect on acquisition of contextual fear conditioning response: 0.2 mg/kg s.c., 15 minutes prior to training, 0.2 mg/kg. In short, it runs like this: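 Male Sprague–Dawley rats (380–420 g) were habituated to vehicle injections for 2 days. Test compound (1–10 mg/kg ip) was given 30 min before training, and scopolamine (0.2 mg/kg sc) or vehicle 15 min before. Training used two 1 s, 0.5 mA footshocks 2.5 min apart, with a vanilla odour cue. At 24 h, video-scored freezing over 7 min was expressed as percent. Groups had 3–4 rats; one-way ANOVA with Dunnett's test against vehicle/scopolamine.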

The mark [3] stands for this setting: rM1 CHO-K1, calcium mobilization.

Changes are numbered by the printed parent chain. Bounds are passed on as bounds.

`Clc1ccc2c(c1)N=C(N1CCNCC1)c1ccccc1N2` [NDMC, N-desmethylclozapine, reference compound]: at rM1 Y381A, the “potency at M1 Y381A compared with WT M1” value is reported as “potency similar to that observed in cells expressing WT M1”.
Turning to `Cc1ccccc1CN1CCC(N2CCC(n3c(=O)[nH]c4ccccc43)CC2)CC1` [TBPB], the values for the IC50 on M2 and on M5 were 1100 nM and 10100 nM, respectively.
On to `CCOC(=O)N1CCC(NCCNC(=O)c2cccs2)CC1` [VU0177548], for which the “agonist activity at M2” value on hM2 is recorded as “no alteration was detected in baseline”. In addition, the “agonist activity at M4” value on rM4 is listed as “no alteration was detected in baseline”. Moreover, the “selectivity for M1 vs. M4” value on M1 (M1-CHO vs M4/Gqi5 CHO cells) is listed as above 50 fold. Also, the “sensitivity to block by atropine” value at M1 is “sensitive to block by atropine”. Besides, the EC50 at M1 was around 1000 nM; at rM1 Y381A (read-out: rM1 Y381A EC50, rM1 Y381A cells), 1230 nM; on rM1 receptor (setting [3]), 1740 nM. The “rM1 Y381A AChmax (maximal efficacy)” value on rM1 Y381A (rM1 Y381A cells) was found to be 44.69 % max. Further, the “agonist activity at M3” value at hM3 is listed as “no alteration was detected in baseline”. Moreover, the “agonist activity at M5” value on hM5 is “no alteration was detected in baseline”.
For the compound `CCOC(=O)N1CCC(NCCNC(=O)c2ccccc2Cl)CC1` [VU0207811], the “agonist activity at M2” value on hM2 is “no alteration was detected in baseline”. In addition, the “agonist activity at M4” value on rM4 is on record as “no alteration was detected in baseline”. Further, at M1, the “sensitivity to block by atropine” value is given as “sensitive to block by atropine” and the EC50 was around 1000 nM. The “rM1 Y381A AChmax (maximal efficacy)” value at rM1 Y381A (rM1 Y381A cells) is 45.80 % max. For the same compound, the EC50 at rM1 receptor (setting [3]) amounted to 804 nM. Moreover, the “agonist activity at M3” value at hM3 is listed as “no alteration was detected in baseline”. At hM5, the “agonist activity at M5” value was “no alteration was detected in baseline”.
On to `CCOC(=O)N1CCC(NCCNC(=O)c2ccccc2C)CC1` [VU0357017, ethyl 4-(2-(2-methylbenzamido)ethylamino)piperidine-1-carboxylate], for which, on hM2, the “agonist activity at M2” value is reported as “no activity”. Also, the “agonist activity at M4” value at rM4 was “no activity”. In addition, the “potency at M1 Y381A compared with WT M1” value on rM1 Y381A is “potencies similar to those observed in WT M1 CHO cells”. In addition, the “ACh Max efficacy” value at rM1 receptor (setting [3]) turned out to be 80.52 % ACh Max. Besides, the “agonist activity at M3” value on hM3 was “no activity”. In the data set “Aqueous solubility”, this compound had a solubility above 25 mg/mL. This compound also gave a Kp in data set [1] (male, Sprague-Dawley, brain and plasma, ip, 10 mg/kg) of 1.46. The compound also displayed a brain level in data set [1] (10 mg/kg i.p., brain) of 4338.90 ± 1071.20 ng/mL. The plasma level in data set [1] (10 mg/kg i.p., plasma) amounted to 1053.49 ± 276.03 ng/mL. Besides, in [1] (i.p. administration), the central penetrance entry is “centrally-penetrant”. For the same compound, the “reversal of scopolamine-induced deficits in contextual fear conditioning” value in data set [2] (10 mg/kg i.p., scopolamine 0.2 mg/kg s.c., p < 0.05) is “significant reversal”. The “agonist activity at M5” value on hM5 is recorded as “no activity”.
On to `CCOC(=O)N1CCC(NCCNC(=O)c2ccc(F)cc2)CC1.O=C(O)C(F)(F)F` [VU0359993], for which the “M1 potency and efficacy (SAR statement)” value at rM1 receptor was “retaining substantial potency and efficacy”.
For the compound `CCOC(=O)N1CCC(NCCNC(=O)c2cccc(F)c2)CC1.O=C(O)C(F)(F)F` [VU0359995], the “M1 potency and efficacy (SAR statement)” value on rM1 receptor is “retaining substantial potency and efficacy”.
Same read-out and setting: the result for `CCOC(=O)N1CCC(NCCNC(=O)c2cccc(OC)c2)CC1.O=C(O)C(F)(F)F` [VU0360014] reads “retaining substantial potency and efficacy”.
With `CN1[C@@H]2C[C@@H](OC(=O)[C@H](CO)c3ccccc3)C[C@H]1[C@@H]1O[C@@H]12` [scopolamine], the “effect on acquisition of contextual fear conditioning response” value in data set [2] is “significant disruption”; in [2] (listed as Scopolamine) it was “robust disruption”.
